Tm and folding enthalpy data for 37 sequences are collected here from the array DNA melting data of Ke et al. (doi:10.1101/2024.01.08.574731).

The nature of data set [1]: melting temperature; fluorescence melt of hairpins on a sequencing array, two-state fit, raised by 9.35 °C to match UV melts. Particulars: sodium 0.088 M. The procedure, abridged:
(§1)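 In 50 mM Na-HEPES pH 8.0 containing 25 mM NaCl, hairpins from the library on a sequenced MiSeq flow cell were imaged for Cy3 fluorescence at 2.5 °C steps up to 60 °C, with Cy3 and quencher oligos annealed. After normalisation to pre-quench Cy3 and to control constructs, two-state fits with bootstrapping gave melting temperature and folding enthalpy. Four replicates were combined by inverse-variance weighting, and fitted temperatures were shifted up by 9.35 °C to match UV melts.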

Data set [2] can be described thus: folding enthalpy; higher = less favourable; fluorescence melt of hairpins on a sequencing array, two-state fit. Particulars: sodium 0.088 M. The procedure, abridged:
as §1

Consider GTTGTCGAAAGACGGAAC ((((((....)))..))), for which the Tm in data set [1] was determined as 31.3 °C. Besides, in data set [2], the folding enthalpy is -10.3 kcal/mol.
Take GTTGTCGCGAAAGCGAAC (((..(((....)))))): the Tm in data set [1] amounted to 56.9 °C. For the same sequence, the folding enthalpy in data set [2] is -15.7 kcal/mol.
Consider GTTGTCGGAAACGGTAAC (((..((....))..))), for which the Tm in data set [1] is 33.1 °C. Further, in data set [2], the folding enthalpy was -21.9 kcal/mol.
Take GTTGTGAAAACAAC (((((....))))): the Tm in data set [1] was 50.5 °C. Moreover, the folding enthalpy in data set [2] is -29.6 kcal/mol.
Turning to GTTGTGCGAAAGCAAAC (((.(((....)))))), the Tm in data set [1] was 46.8 °C. Further, in data set [2], the folding enthalpy is -16.5 kcal/mol.
Turning to GTTGTGCGAAAGCAGAAC (((.(((....))).))), the Tm in data set [1] is 54.1 °C. In data set [2], the folding enthalpy is -30.9 kcal/mol.
As for GTTGTGGGAAACTACAAC (((((.(....).))))), in data set [1], the Tm is 46.3 °C. The folding enthalpy in data set [2] is -36.1 kcal/mol.
Take GTTGTTCGAAAGAAAAAC (((.(((....))).))): the Tm in data set [1] turned out to be 34.9 °C. The folding enthalpy in data set [2] is -29.1 kcal/mol.
With GTTGTTGGAAACAACGAC ((.((((....)))).)), the Tm in data set [1] turned out to be 55.9 °C. Also, the folding enthalpy in data set [2] is -18.6 kcal/mol.
With GTTTAACCGAAAGGTAAC (((..(((....)))))), the Tm in data set [1] stood at 29.7 °C. Moreover, the folding enthalpy in data set [2] was -10.4 kcal/mol.
As to GTTTAAGGAAACTTAAGC (.(((((....))))).), the Tm in data set [1] was found to be 32.4 °C. In addition, in data set [2], the folding enthalpy is -13.9 kcal/mol.
Turning to GTTTAAGGAAACTTGAAC (((.(((....))).))), the Tm in data set [1] came to 35 °C. Besides, the folding enthalpy in data set [2] is -18.5 kcal/mol.
Regarding GTTTACCGAAAGGTCAAC (((.(((....))).))), the Tm in data set [1] is 39.1 °C. In data set [2], the folding enthalpy was -24.8 kcal/mol.
Turning to GTTTACGGAAACGTAAAC (((((((....))))))), the Tm in data set [1] worked out at 57.5 °C. For the same sequence, the folding enthalpy in data set [2] was -41.1 kcal/mol.
For the sequence GTTTACGGAAACGTAGAC ((.((((....)))).)), in data set [1], the Tm stood at 40.3 °C. The folding enthalpy in data set [2] was -24.7 kcal/mol.
For GTTTAGCGAAAGCTAAC (((.(((....)))))) the same measures were 44.1 °C and -11.7 kcal/mol.
For GTTTAGCGAAAGCTTAAC (((.(((....))).))), the Tm in data set [1] worked out at 44.1 °C. In addition, the folding enthalpy in data set [2] was -22.1 kcal/mol.
Take GTTTAGGAAACTAAAC ((((((....)))))): the Tm in data set [1] is 44.7 °C. For the same sequence, the folding enthalpy in data set [2] is -30.6 kcal/mol.
On to GTTTAGGGAAACCTGAAC (((.(((....))).))), for which the Tm in data set [1] was 38.5 °C. Besides, the folding enthalpy in data set [2] was -34.8 kcal/mol.
For GTTTAGGGAAACTTGAAC (((.(.(....).).))), the Tm in data set [1] was determined as 34.1 °C. The folding enthalpy in data set [2] is -13 kcal/mol.
Consider GTTTAGTCGAAAGACAAC (((..(((....)))))), for which the Tm in data set [1] was 27.4 °C. Besides, in data set [2], the folding enthalpy was -10.8 kcal/mol.
With GTTTATGCGAAAGCAAAC (((..(((....)))))), the Tm in data set [1] is 28.1 °C. Besides, the folding enthalpy in data set [2] is -8.45 kcal/mol.
The matching figures for GTTTCAGAAATGAAAC ((((((....)))))): 47.2 °C and -27.3 kcal/mol.
As for GTTTCAGGAAACTGAAAC (((((((....))))))), in data set [1], the Tm turned out to be 55.3 °C. The folding enthalpy in data set [2] is -45 kcal/mol.
For GTTTCAGGAAACTGAAGC (.(((((....))))).) the same measures were 38.9 °C and -22.2 kcal/mol.
On to GTTTCAGGAAACTGAGAC ((.((((....)))).)), for which, in data set [1], the Tm was determined as 37.3 °C. The folding enthalpy in data set [2] was -24.9 kcal/mol.
The matching figures for GTTTCCCCGAAAGGGAAC (((..(((....)))))): 38.5 °C and -13.7 kcal/mol.
With GTTTCCCGAAAGGGGAAC (((.(((....))).))), in data set [1], the Tm amounted to 56.1 °C. The folding enthalpy in data set [2] is -36.2 kcal/mol.
The matching figures for GTTTCCGAAAGGAATAAC ((((((....)))..))): 30.2 °C and -12 kcal/mol.
Turning to GTTTCCGAAAGGAGCAAC ((((((....)))..))), in data set [1], the Tm worked out at 26.8 °C. Besides, the folding enthalpy in data set [2] was -11.8 kcal/mol.
Consider GTTTCCGAAAGGATAAAC ((((((....)))..))), for which the Tm in data set [1] was found to be 29.7 °C. Moreover, the folding enthalpy in data set [2] is -15.8 kcal/mol.
With GTTTCCGAAAGGATCAAC ((((((....)))..))), the Tm in data set [1] is 22.4 °C. For the same sequence, the folding enthalpy in data set [2] is -11.2 kcal/mol.
For GTTTCCGAAAGGATGAAC ((((((....)))..))), in data set [1], the Tm was determined as 25.8 °C. The folding enthalpy in data set [2] was -8.12 kcal/mol.
With GTTTCCGGAAACGGAGAC ((.((((....)))).)), the Tm in data set [1] worked out at 47.6 °C. Moreover, the folding enthalpy in data set [2] is -20.2 kcal/mol.
The matching figures for GTTTCCGGAAACGGGAAC (((.(((....))).))): 54 °C and -28.2 kcal/mol.
For GTTTCGAAAGAAAC (((((....))))) the same measures were 53.6 °C and -29.1 kcal/mol.
For GTTTCTCGAAAGAGCAAC (((.(((....))).))) the same measures were 36.4 °C and -23.6 kcal/mol.
